Experimental data from ChEMBL document CHEMBL1137781, “Synthesis and preclinical evaluation of novel PET probes for P-glycoprotein function and expression” (J Med Chem, 2009).

Key:
Lung = test: Biodistribution in 50 mg/kg cyclosporin A pretreated Wistar rat lung at 27+/-2 MBq, iv after 80 mins; assay type: ADME, organism-based; parameters: dose 50 mg/kg, route intravenous; conditions: in vivo
Colon [1] = test: Biodistribution in Wistar rat colon at 40+/-4 MBq, iv after 80 mins; assay type: ADME, organism-based; conditions: in vivo
Method in brief: (§1)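 Male Wistar rats (12 h light/dark, chow ad libitum) were fitted with a femoral arterial cannula under isoflurane. They were pretreated via tail vein with saline, cyclosporin A (50 mg/kg), or nonradioactive tracer compound (15 mg/kg; 10 mg/mL in saline with 35% ethanol). The 11C tracer was then given via penile vein, followed by 76 min microPET. Animals were then terminated; excised tissues were weighed and gamma-counted with decay correction. Values are SUVs (tissue MBq/g × body weight g / injected MBq).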

[2] = Biodistribution in Wistar rat bulbus olfactorius at 40+/-4 MBq, iv after 80 mins; assay type: ADME, organism-based, Olfactory bulb; conditions: in vivo
Plasma [3] = test: Biodistribution in Wistar rat plasma at 40+/-4 MBq, iv after 60 mins; assay type: ADME, organism-based; conditions: in vivo, 1 h
Pancreas = test: Biodistribution in Wistar rat pancreas at 40+/-4 MBq, iv after 80 mins; assay type: ADME, organism-based; conditions: in vivo; method in brief: as §1
Pons = test: Biodistribution in 50 mg/kg cyclosporin A pretreated Wistar rat pons at 27+/-2 MBq, iv after 80 mins; assay type: ADME, organism-based; parameters: dose 50 mg/kg, route intravenous; conditions: in vivo
Plasma [4] = test: Biodistribution in Wistar rat plasma at 40+/-4 MBq, iv after 80 mins; assay type: ADME, organism-based; conditions: in vivo
[5] = Biodistribution in Wistar rat entorhinal cortex at 40+/-4 MBq, iv after 80 mins; assay type: ADME, organism-based; conditions: in vivo; method in brief: as §1
[6] = Biodistribution in 50 mg/kg cyclosporin A pretreated Wistar rat amygdala at 27+/-2 MBq, iv after 80 mins; assay type: ADME, organism-based; parameters: dose 50 mg/kg, route intravenous; conditions: in vivo
Method in brief: (§2)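 Male Wistar rats pretreated via tail vein with saline or cyclosporin A (50 mg/kg, commercial solution), then given the [11C] tracer via penile vein. After microPET scanning the anesthetized rats were killed. Tissues were excised and weighed, and blood was centrifuged into plasma and cells. γ counting with decay correction. Results as SUV (tissue MBq/g × body weight/injected dose).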

[7] = Biodistribution in 50 mg/kg cyclosporin A pretreated Wistar rat trachea at 27+/-2 MBq, iv after 80 mins; assay type: ADME, organism-based; parameters: dose 50 mg/kg, route intravenous; conditions: in vivo
Ileum = test: Biodistribution in 50 mg/kg cyclosporin A pretreated Wistar rat ileum at 27+/-2 MBq, iv after 80 mins; assay type: ADME, organism-based; parameters: dose 50 mg/kg, route intravenous; conditions: in vivo
[8] = Biodistribution in Wistar rat frontal cortex at 40+/-4 MBq, iv after 80 mins; assay type: ADME, organism-based; conditions: in vivo; method in brief: as §1
Colon [9] = test: Biodistribution in 50 mg/kg cyclosporin A pretreated Wistar rat colon at 27+/-2 MBq, iv after 80 mins; assay type: ADME, organism-based; parameters: dose 50 mg/kg, route intravenous; conditions: in vivo; method in brief: as §2
Striatum = test: Biodistribution in Wistar rat striatum at 40+/-4 MBq, iv after 80 mins; assay type: ADME, organism-based; conditions: in vivo
[10] = Biodistribution in 50 mg/kg cyclosporin A pretreated Wistar rat frontal cortex at 27+/-2 MBq, iv after 80 mins; assay type: ADME, organism-based; parameters: dose 50 mg/kg, route intravenous; conditions: in vivo
Spleen = test: Biodistribution in 50 mg/kg cyclosporin A pretreated Wistar rat spleen at 27+/-2 MBq, iv after 80 mins; assay type: ADME, organism-based; parameters: dose 50 mg/kg, route intravenous; conditions: in vivo
Brain = test: Biodistribution in 50 mg/kg cyclosporin A pretreated Wistar rat brain at 27+/-2 MBq, iv after 25 mins; assay type: ADME, organism-based; parameters: dose 50 mg/kg, route intravenous; conditions: in vivo
Method in brief: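 Male Wistar rats pretreated with saline or cyclosporin A (50 mg/kg, tail vein), then given the [11C] tracer via penile vein. Dynamic microPET with a whole-brain 3D ROI. SUV read from the time-activity curve at 25 min, assuming 1 g/mL tissue density. Mean ± SEM.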

[11] = Biodistribution in Wistar rat cingulate cortex at 40+/-4 MBq, iv after 80 mins; assay type: ADME, organism-based; conditions: in vivo; method in brief: as §1
Liver = test: Biodistribution in 50 mg/kg cyclosporin A pretreated Wistar rat liver at 27+/-2 MBq, iv after 80 mins; assay type: ADME, organism-based; parameters: dose 50 mg/kg, route intravenous; conditions: in vivo
Heart [12] = test: Biodistribution in 50 mg/kg cyclosporin A pretreated Wistar rat heart at 27+/-2 MBq, iv after 80 mins; assay type: ADME, organism-based; parameters: dose 50 mg/kg, route intravenous; conditions: in vivo
[13] = Biodistribution in Wistar rat fat at 40+/-4 MBq, iv after 80 mins; assay type: ADME, organism-based, Adipose tissue; conditions: in vivo; method in brief: as §1
[14] = Biodistribution in 50 mg/kg cyclosporin A pretreated Wistar rat parietal/temporal/occipital cortex at 27+/-2 MBq, iv after 80 mins; assay type: ADME, organism-based; parameters: dose 50 mg/kg, route intravenous; conditions: in vivo
Muscle tissue = test: Biodistribution in 50 mg/kg cyclosporin A pretreated Wistar rat muscle at 27+/-2 MBq, iv after 80 mins; assay type: ADME, organism-based; parameters: dose 50 mg/kg, route intravenous; conditions: in vivo
[15] = Biodistribution in Wistar rat red blood cells at 40+/-4 MBq, iv after 80 mins; assay type: ADME, organism-based, Erythrocyte; conditions: in vivo
Plasma [16] = test: Biodistribution in 50 mg/kg cyclosporin A pretreated Wistar rat plasma at 27+/-2 MBq, iv after 80 mins; assay type: ADME, organism-based; parameters: dose 50 mg/kg, route intravenous; conditions: in vivo
[17] = Biodistribution in 50 mg/kg cyclosporin A pretreated Wistar rat entorhinal cortex at 27+/-2 MBq, iv after 80 mins; assay type: ADME, organism-based; parameters: dose 50 mg/kg, route intravenous; conditions: in vivo; method in brief: as §2
Heart [18] = test: Biodistribution in Wistar rat heart at 40+/-4 MBq, iv after 80 mins; assay type: ADME, organism-based; conditions: in vivo; method in brief: as §1
Duodenum = test: Biodistribution in 50 mg/kg cyclosporin A pretreated Wistar rat duodenum at 27+/-2 MBq, iv after 80 mins; assay type: ADME, organism-based; parameters: dose 50 mg/kg, route intravenous; conditions: in vivo; method in brief: as §2

Compound `COc1cc2c(cc1OC)CN(CCCC1CCCc3c(O[11CH3])cccc31)CC2` (stereo not drawn) has an SUV (Lung) of 0.98, an SUV (Colon [1]) of 1.37 and an SUV [2] of 0.33. For the same compound, the SUV (Plasma [3]) was 0.34, the SUV (Pancreas) was 3.16 and the SUV (Pons) was 1.28. The SUV (Plasma [4]) was 0.29, the SUV [5] was 0.35 and the SUV [6] was 1.07. The SUV [7] was 0.74, the SUV (Ileum) was 1.1 and the SUV [8] was 0.36. For the same compound, the SUV (Colon [9]) was 1.81, the SUV (Striatum) was 0.31 and the SUV [10] was 1.06. For the same compound, the SUV (Spleen) was 1.73, the SUV (Brain) was 2.17 and the SUV [11] was 0.37. It also gave an SUV (Liver) of 2.67, an SUV (Heart [12]) of 0.34 and an SUV [13] of 0.36. The SUV [14] was 1.04, the SUV (Muscle tissue) was 0.26 and the SUV [15] was 0.18. For the same compound, the SUV (Plasma [16]) was 0.32, the SUV [17] was 1.23 and the SUV (Heart [18]) was 0.37. For the same compound, the SUV (Duodenum) was 2.58.
